Shown are actives, neighbours in structure and some others; about 2.6% of the full set was active somewhere.
EP2 antag: blocks the human prostaglandin E2 receptor EP2; C6 glioma cells expressing human EP2, cAMP TR-FRET; cells stimulated with saturating PGE2; AID 1422; inhibition, % at 25 µM; P43116; 0.52% of 260,000 active;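 active = percent inhibition above 40 after rounding to a whole number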;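 note: rat C6 glioma host cells with rolipram phosphodiesterase inhibitor present; the protocol text gives 20 µM as final concentration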
Target sequence (P43116 whole entry, looked up): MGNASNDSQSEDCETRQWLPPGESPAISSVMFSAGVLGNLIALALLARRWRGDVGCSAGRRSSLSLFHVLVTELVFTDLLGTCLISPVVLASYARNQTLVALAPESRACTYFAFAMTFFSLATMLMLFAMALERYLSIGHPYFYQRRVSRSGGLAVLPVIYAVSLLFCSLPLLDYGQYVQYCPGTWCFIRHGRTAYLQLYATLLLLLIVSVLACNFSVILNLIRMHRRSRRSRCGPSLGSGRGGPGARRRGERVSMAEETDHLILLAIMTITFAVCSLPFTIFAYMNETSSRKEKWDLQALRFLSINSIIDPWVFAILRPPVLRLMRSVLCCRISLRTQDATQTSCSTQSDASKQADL
T cell modulator: T cell immune modulation candidate; 2C CD8+ T cell-vesicle binding, flow cytometry; active compounds read low; response (vesicle binding), % at 7 µM; 0.068% of 330,000 active;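 active = response, share of CD8 T cells binding vesicles, and their 90th percentile fluorescence all below set limits, cut at about 80% in these data, passing the limit was not always enough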;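 note: values below 100% mean blocked vesicle binding to the CD8+ T cells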
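Test system: purified 2C TCR transgenic mouse naive CD8+ T cells. Probe or stimulus: QL9-peptide-loaded Drosophila micro-vesicles bearing Ld, ICAM-1 and B7-1. Incubation: binding step 1.5 h, 37 °C, antibody labelling 20 min, ice. Measured by: flow cytometry of vesicle-bound cells.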
Exocytosis inh: lytic granule exocytosis inhibition; TALL-104 LAMP-1 surface exposure, flow cytometry; cells stimulated with thapsigargin and PMA; inhibition, % at 10 µM; 0.66% of 360,000 active; AID 651702;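 active = inhibition above about 55%, limit read from the data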
EP2 modulator: modulates human prostaglandin E2 receptor EP2 signaling. P43116. EP2-expressing cells, cAMP HTRF FRET, PGE2 co-stimulation. induction, % at 25 µM. 0.83% of 260,000 active;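 active = compounds whose cAMP rise, as percent of the full-agonist control response, exceeds 60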;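 note: rat C6 glioma line stably carrying human EP2 under a CMV promoter; the protocol text gives 20 µM as final concentration; 100% = response of wells given 1 µM PGE2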
MC4R antagonist: blocks human MC4R cAMP signaling | P32245 | MC4R-expressing cells, MTII-stimulated cAMP, LANCE TR-FRET | inhibition, % at 6.5 µM | 0.48% of 360,000 active | AID 540295;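 active = inhibition above its plate's cutoff, the mean of tested wells on that plate plus 3 SD, cut at about 29% in these data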;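 note: 0% = Melanotan II alone and 100% = Melanotan II plus saturating MCL0020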
Target sequence (P32245 whole entry, looked up): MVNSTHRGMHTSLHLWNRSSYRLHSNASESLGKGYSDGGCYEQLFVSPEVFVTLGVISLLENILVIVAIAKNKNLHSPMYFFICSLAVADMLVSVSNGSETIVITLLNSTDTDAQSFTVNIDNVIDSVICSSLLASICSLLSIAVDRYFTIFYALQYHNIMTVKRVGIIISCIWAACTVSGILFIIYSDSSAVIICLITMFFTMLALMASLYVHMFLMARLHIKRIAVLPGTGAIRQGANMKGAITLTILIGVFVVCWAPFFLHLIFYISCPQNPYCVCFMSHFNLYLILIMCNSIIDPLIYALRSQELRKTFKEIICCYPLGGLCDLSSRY
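Material: human MC4R-expressing U2OS cells. Probe or stimulus: Melanotan II challenge. Dosing: 6.5 µM single dose. Times: 30-min compound, 1-h challenge, 1-h detection, room temperature. Technique: TR-FRET with Eu-cAMP and labeled anti-cAMP, 671 nm. Replication: singlicate.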
MC4R ag barr: agonists of human melanocortin 4 receptor (MC4R) beta-arrestin; P32245; U2OS MC4R beta-arrestin complementation, luminescence; percent of melanotan II response, DMSO zero; activation, % at 8.9 µM; 0.98% of 360,000 active; AID 540308;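 active = activation above a per-plate cutoff, the mean activation of sample wells on that plate plus 3 SD, cut at about 8% in these data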
U2OS cAMP counter: counter-screen for MC4R antagonists: nonselective cAMP signaling inhibitors; inhibition, % at 6.5 µM; AID 602193; parental U2OS, forskolin cAMP, LANCE TR-FRET; shares compounds with MC4R antagonist; 26% of 1,600 active;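 active = mean inhibition over triplicates above the low-control well mean plus 3 SD, set per campaign, cut at about 13% in these data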;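 note: signal is single emission at 671 nm which falls as cellular cAMP rises; 0% = forskolin-stimulated wells and 100% = buffer without forskolin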
MC4R cAMP antag: human MC4R cAMP antagonism confirmation. 27% of 1,600 active. inhibition, % at 6.5 µM. shares compounds with MC4R antagonist. MC4R-expressing cells, MTII-stimulated cAMP, TR-FRET; in the data active = inhibition above about 29%;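 note: 0% = agonist stimulated wells alone and 100% = agonist stimulated wells plus saturating reference antagonist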
An asterisk follows results filed as active; i = inactive; . = not tested or not shown; ! = not confirmed by another sample.

SMILES | EP2 antag | T cell modulator | Exocytosis inh | EP2 modulator | MC4R antagonist | MC4R ag barr | U2OS cAMP counter | MC4R cAMP antag
COc1ccc(CNC(=O)c2ccc(-c3ccc(F)c(F)c3)c3ccoc23)cc1OC | . | . | -1 | . | 40* | 1 | -5 | 4
CCOc1cc(/C=C2\N=C(C)OC2=O)cc(Br)c1OCC(=O)OC | 15 | 514 | -1 | -53 | 44* | -1 | -3 | -13
CCOc1ccc(N(CC(=O)Nc2ccc(C)cc2)S(=O)(=O)c2c(C)noc2C)cc1 | 11 | 391 | 7 | 17 | -2 | 1 | . | .
CSCCC(NC(=O)c1ccc([N+](=O)[O-])cc1Cl)C(=O)OCC(=O)NC1CCCC(C)C1C (stereo not drawn) | 10 | 237 | -2 | -32 | 33* | 2 | 17* | 40*
CCOC(=O)c1c(C)[nH]c(C(=O)COC(=O)Cn2cc(C(F)(F)F)ccc2=O)c1C | . | 222 | 1 | . | 4 | -4 | . | .
O=C(Cc1ccc(F)cc1)NCCc1cnc[nH]1 | . | 288 | -5 | . | 31* | 0 | -1 | -15
COc1cc(NC(=O)c2csc(-c3ccncc3)n2)cc(C(=O)Nc2cccc(C(F)(F)F)c2)c1 | 3 | 414 | 0 | -3 | 39*! | 2 | 0 | 4
CCCCCCCCCS(=O)(=O)N/N=C/c1cccc([N+](=O)[O-])c1 | 10 | 229 | -3 | 27 | 2 | 4 | . | .
C=Cn1ncc(CN2CCC(O)(c3ccccc3C)CC2)c1C | 6 | . | . | -39 | . | . | . | .
COC(=O)c1ccc(SCC(=O)NCc2ccccc2)c([N+](=O)[O-])c1 | . | 230 | 3 | . | -1 | -2 | . | .
Cc1c(NC(=O)c2cccs2)cccc1NC(=O)c1cccs1 | . | 614 | 0 | . | -2 | 0 | . | .
CCOC(=O)c1c(-c2ccccc2)csc1NC(=O)COc1ccc2c(C)cc(=O)oc2c1 | 8 | 364 | 4 | 14 | 30* | 0 | 1 | 1
COC(=O)c1ccc(COC(=O)CNS(=O)(=O)c2ccc(C)cc2)cc1 | 2 | 301 | 0 | 4 | 40* | 1 | 19* | 26
CCOC(=O)c1cc(CC)sc1NC(=O)c1ccc(N2C(=O)CCC2=O)cc1 | 6 | 545 | 0 | 59 | -6 | 5 | . | .
Nc1ccc(S(=O)(=O)NCC(=O)OCCOc2ccccc2)cc1[N+](=O)[O-] | . | i | -1 | . | 33* | -4 | 27* | 24
O=C(c1cc(F)c(F)cc1Cl)N1CCOCC1 | 12 | 152 | 1 | 7 | -1 | 2 | . | .
CC(Nc1nc(-c2ccccc2)nc2ccccc12)c1ccccc1 (stereo not drawn) | 6 | 501 | 2 | 38 | 6 | -1 | . | .
O=C1C2CCCN2C(c2cccs2)N1c1ccc(Cl)cc1 (stereo not drawn) | 12 | 775 | -4 | 23 | 2 | 2 | . | .
COC(=O)c1ccc2c(=O)[nH]c(COC(=O)c3c(-c4ccccc4Cl)noc3C)nc2c1 | . | 202 | 0 | . | 29* | 2 | -1 | 5
O=C(COC(=O)Cc1ccc(Br)cc1)NCC1CCCO1 (stereo not drawn) | . | 204 | 3 | . | -3 | 0 | . | .
Cc1cccc(C(CC(=O)NCc2ccco2)c2ccccc2)c1O (stereo not drawn) | 7 | 217 | -2 | 34 | 6 | 0 | . | .
O=NN(C(=O)NCc1cccnc1)C1CCCCC1 | . | . | 6 | . | . | . | . | .
CC(=O)Nc1ccc(S(=O)(=O)NC2(C(F)(F)F)C(=O)Nc3c2c(=O)[nH]c(=O)n3Cc2cccnc2)cc1 (stereo not drawn) | 7 | 201 | 2 | 4 | 4 | 2 | . | .
NC(=NCCCCCCN=C(N)/N=C(\N)Nc1ccc(Cl)cc1)/N=C(\N)Nc1ccc(Cl)cc1 | 10 | 533 | 1 | -2 | 80*! | 2 | -11 | 71*
O=C(c1nc2ccccn2c1CNCCn1ccc2ccccc21)N1CCOCC1 | 7 | 149 | 12 | -5 | 32* | 4 | -10 | -21
SMILES | EP2 antag | T cell modulator | Exocytosis inh | EP2 modulator | MC4R antagonist | MC4R ag barr | U2OS cAMP counter | MC4R cAMP antag
Cc1ccc(S(=O)(=O)N(C)C[C@@H]2OCCCC[C@@H](C)Oc3ccc(NS(=O)(=O)c4c(C)noc4C)cc3C(=O)N([C@H](C)CO)C[C@@H]2C)cc1 | . | . | 6 | . | 34* | 1 | -1 | 3
CC(=O)Oc1ccc(CN2C(=O)C(CCc3ccccc3)ON=C2c2cnccn2)cc1 (stereo not drawn) | . | . | 24 | . | 29* | 0 | 6 | 13
CCn1nc(C)c(C2C(C#N)=C(N)Oc3n[nH]c(C)c32)c1C (stereo not drawn) | 5 | 209 | 0 | 14 | 31* | 2 | 2 | 0
Nc1ccc2nn(-c3cc([N+](=O)[O-])ccc3O)nc2c1 | . | 281 | -2 | . | 29* | 1 | -1 | 6
OC(CNCC1CCCO1)Cn1c2ccccc2c2ccccc21 (stereo not drawn) | 10 | 196 | 2 | -14 | -5 | -2 | . | .
CNC[C@@H](SC)c1ccc(O)c(O)c1 | 8 | . | . | 40 | . | . | . | .
COC(=O)[C@@]12C[C@@H](CC(=O)NCCc3ccccc3OC)C(=O)N(CCc3ccc(OC)c(OC)c3)C1=CCC(C)(C)C2 | . | . | -3 | . | . | . | . | .
COC(=O)c1sc(-c2ccc(Cl)cc2)cc1NC(=O)/C=C/C(=O)O | 15 | 436 | 19 | -44 | 47* | 1 | 13* | 20
COc1ccc(-c2cc(C(=O)Nc3cc(OC)cc(C(=O)Nc4cccc(C(F)(F)F)c4)c3)[nH]n2)cc1 | 11 | 239 | 0 | -16 | 31*! | 7 | 6 | 19
COc1cccc(CC(=O)Nc2nc(-c3cc(OC)ccc3OC)cs2)c1 | 5 | 770 | -6 | -20 | 34* | 5 | 1 | 1
CCSc1cnn(-c2ccccc2)c(=O)c1Cl | . | i | -9 | . | 5 | -1 | . | .
CCCCn1c(=O)[nH]c(=O)c2c1nc(-c1ccc(OCC)cc1)n2CC | . | 292 | -12 | . | 7 | 0 | . | .
CCOc1ccc(N2C(=O)/C(=C/c3ccco3)N(C)C2=S)cc1 | 0 | 699 | 1 | -1 | 6 | 4 | . | .
NC(=O)NCc1ccccc1 | 12 | . | -6 | 7 | 0 | 0 | . | .
CC(C)CCSc1nc2ccccc2[nH]1 | 8 | 228 | -3 | -24 | -1 | 0 | . | .
Nc1nc(Sc2ccc(C(F)(F)F)cn2)n[nH]1 | 5 | 936 | -8 | -2 | 30* | -2 | -6 | -20

Compound activity: PubChem BioAssay, several laboratories
